pKi: −log10 of the molar value.
Legend:
[1] = organism: Rattus norvegicus; assay: Regional uptake of [18F]AFA in cerebellum of rat pretreated with compound GBR-12935; n=3; format: functional, organism-based; conditions: tested as the 18F-labelled form
Method in brief: (§1)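 Male Sprague-Dawley rats, three per group, received blocker (2 mg/kg iv in saline) or saline only (controls) 10–15 min before about 20 µCi of tail-vein F-18 radioligand. Killed 60 min after tracer. Blood and brain regions weighed and gamma-counted. %ID/g was decay- and tail-corrected; mean ± SD.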

[2] = target: Sodium-dependent serotonin transporter (Rattus norvegicus) (UniProt P31652); assay: Specific binding of [18F]AFA in rat hypothalamus after nisoxetine treatment; n=3; format: functional, tissue-based; conditions: tested as the 18F-labelled form
Chain of Sodium-dependent serotonin transporter (Rattus norvegicus) (P31652 whole entry): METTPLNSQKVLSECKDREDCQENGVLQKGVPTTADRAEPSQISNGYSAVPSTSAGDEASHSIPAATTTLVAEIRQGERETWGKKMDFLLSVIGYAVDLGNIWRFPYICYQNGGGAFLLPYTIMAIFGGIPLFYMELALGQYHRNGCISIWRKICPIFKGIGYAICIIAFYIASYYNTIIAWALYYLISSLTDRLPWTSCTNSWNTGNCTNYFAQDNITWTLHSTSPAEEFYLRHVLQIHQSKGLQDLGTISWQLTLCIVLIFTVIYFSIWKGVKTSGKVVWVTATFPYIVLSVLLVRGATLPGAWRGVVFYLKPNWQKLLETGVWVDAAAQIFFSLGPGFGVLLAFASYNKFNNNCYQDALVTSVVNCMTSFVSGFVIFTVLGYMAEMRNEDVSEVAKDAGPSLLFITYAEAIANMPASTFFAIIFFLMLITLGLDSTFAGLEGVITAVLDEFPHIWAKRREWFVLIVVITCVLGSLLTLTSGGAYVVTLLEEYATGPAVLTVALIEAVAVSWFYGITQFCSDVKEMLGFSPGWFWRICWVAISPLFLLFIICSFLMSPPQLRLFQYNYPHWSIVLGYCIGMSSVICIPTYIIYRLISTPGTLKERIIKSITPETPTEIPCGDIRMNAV
Method in brief: (§2)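 Rats, three per group, were pretreated iv with blocker at 2 mg/kg in saline, or with saline as control, 10–15 min before tail-vein F-18 radioligand (about 20 µCi). Killed at 60 min and regional %ID/g determined. Specific binding = (region activity − cerebellum activity)/cerebellum activity; mean ± SD.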

[3] = organism: Rattus norvegicus; assay: Regional uptake of [18F]AFA in hypothalamus of rat pretreated with compound GBR-12935; n=3; format: functional, organism-based; conditions: tested as the 18F-labelled form; method in brief: as §1
[4] = target: Sodium-dependent serotonin transporter (Rattus norvegicus) (UniProt P31652); assay: Specific binding of [18F]AFA in rat thalamus after GBR-12935 treatment; n=3; format: functional, tissue-based; conditions: tested as the 18F-labelled form; method in brief: as §2
[5] = organism: Rattus norvegicus; assay: Regional uptake of [18F]AFA in thalamus of rat pretreated with compound nisoxetine; n=3; format: functional, organism-based; conditions: tested as the 18F-labelled form; method in brief: as §1
[6] = organism: Rattus norvegicus; assay: Regional uptake of [18F]AFA in frontal cortex of rat pretreated with compound nisoxetine; n=3; format: functional, organism-based; conditions: tested as the 18F-labelled form; method in brief: as §1
[7] = target: Sodium-dependent serotonin transporter (Rattus norvegicus) (UniProt P31652); assay: Specific binding in rat hypothalamus at 60 min postinjection in vivo; format: functional, organism-based; conditions: tested as the 18F-labelled form
Method in brief: (§3)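 Male Sprague-Dawley rats, n=3 per time point, received about 20 µCi of F-18 radioligand in saline iv by tail vein and were killed at 10–120 min. %ID/g was measured with decay and tail-residual correction. Hypothalamic specific binding = (%ID/g hypothalamus − %ID/g cerebellum)/%ID/g cerebellum; mean ± SD.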

[8] = organism: Rattus norvegicus; assay: Regional uptake of [18F]AFA in hypothalamus of rat pretreated with compound 7e; n=3; format: functional, organism-based; conditions: tested as the 18F-labelled form
[9] = organism: Rattus norvegicus; assay: Regional uptake of [18F]-AFA in blood of rat pretreated with compound citalopram; n=3; format: functional, organism-based; conditions: tested as the 18F-labelled form; method in brief: as §1
[10] = target: Sodium-dependent serotonin transporter (Rattus norvegicus) (UniProt P31652); assay: Specific binding of [18F]AFA in rat hypothalamus after citalopram treatment; n=3; format: functional, tissue-based; conditions: tested as the 18F-labelled form; method in brief: as §2
[11] = target: Sodium-dependent serotonin transporter (Rattus norvegicus) (UniProt P31652); assay: Specific binding in rat hypothalamus at 10 min postinjection in vivo; format: functional, organism-based; conditions: tested as the 18F-labelled form; method in brief: as §3
[12] = target: Sodium-dependent serotonin transporter (Rattus norvegicus) (UniProt P31652); assay: Specific binding of [18F]AFA in rat hippocampus after nisoxetine treatment; n=3; format: functional, tissue-based; conditions: tested as the 18F-labelled form; method in brief: as §2
[13] = target: Sodium-dependent serotonin transporter (Rattus norvegicus) (UniProt P31652); assay: Specific binding in rat hypothalamus at 30 min postinjection in vivo; format: functional, organism-based; conditions: tested as the 18F-labelled form; method in brief: as §3
[14] = organism: Rattus norvegicus; assay: Regional uptake of [18F]AFA in hippocampus of rat pretreated with compound 7e; n=3; format: functional, organism-based; conditions: tested as the 18F-labelled form
[15] = organism: Rattus norvegicus; assay: Regional uptake of [18F]AFA in striatum of rat pretreated with compound citalopram; n=3; format: functional, organism-based; conditions: tested as the 18F-labelled form; method in brief: as §1
[16] = organism: Rattus norvegicus; assay: Regional uptake of [18F]AFA in thalamus of rat pretreated with compound 7e; n=3; format: functional, organism-based; conditions: tested as the 18F-labelled form
[17] = target: Sodium-dependent serotonin transporter (Rattus norvegicus) (UniProt P31652); assay: Specific binding in rat hypothalamus at 120 min postinjection in vivo; format: functional, organism-based; conditions: tested as the 18F-labelled form; method in brief: as §3
[18] = organism: Rattus norvegicus; assay: Regional uptake of [18F]AFA in blood of rat pretreated with compound nisoxetine; n=3; format: functional, organism-based; conditions: tested as the 18F-labelled form; method in brief: as §1
[19] = target: Sodium-dependent serotonin transporter (Rattus norvegicus) (UniProt P31652); assay: Specific binding of [18F]-AFA in rat striatum after citalopram treatment; n=3; format: functional, tissue-based; conditions: tested as the 18F-labelled form; method in brief: as §2
[20] = target: Sodium-dependent serotonin transporter (Rattus norvegicus) (UniProt P31652); assay: Specific binding of [18F]AFA in rat thalamus after nisoxetine treatment; n=3; format: functional, tissue-based; conditions: tested as the 18F-labelled form; method in brief: as §2
[21] = target: Sodium-dependent serotonin transporter (Rattus norvegicus) (UniProt P31652); assay: Specific binding of [18F]AFA in rat frontal cortex after nisoxetine treatment; n=3; format: functional, tissue-based; conditions: tested as the 18F-labelled form; method in brief: as §2
[22] = target: Sodium-dependent serotonin transporter (Homo sapiens, UniProt P31645); assay: In vitro displacement of [3H]paroxetine from human serotonin transporter expressed in HEK293 cells; format: cell-based
Chain of Sodium-dependent serotonin transporter (P31645 whole entry): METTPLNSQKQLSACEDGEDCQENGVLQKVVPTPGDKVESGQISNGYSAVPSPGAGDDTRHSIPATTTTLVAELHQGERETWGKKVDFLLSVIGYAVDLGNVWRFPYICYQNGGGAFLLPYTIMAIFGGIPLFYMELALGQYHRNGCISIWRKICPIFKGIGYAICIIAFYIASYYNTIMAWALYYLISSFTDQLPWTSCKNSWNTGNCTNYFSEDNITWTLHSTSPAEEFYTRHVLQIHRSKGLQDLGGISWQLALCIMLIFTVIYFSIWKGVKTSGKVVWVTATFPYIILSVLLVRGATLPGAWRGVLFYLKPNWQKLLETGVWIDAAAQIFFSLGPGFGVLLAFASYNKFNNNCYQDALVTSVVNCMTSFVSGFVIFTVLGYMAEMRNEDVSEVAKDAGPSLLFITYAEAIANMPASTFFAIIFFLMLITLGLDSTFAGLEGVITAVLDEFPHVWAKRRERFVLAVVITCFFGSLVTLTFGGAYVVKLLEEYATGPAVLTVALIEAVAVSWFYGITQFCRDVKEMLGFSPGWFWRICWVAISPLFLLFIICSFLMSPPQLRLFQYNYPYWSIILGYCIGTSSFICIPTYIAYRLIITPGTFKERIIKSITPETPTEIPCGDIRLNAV

[23] = organism: Rattus norvegicus; assay: Regional uptake of [18F]-AFA in striatum of rat pretreated with compound GBR-12935; n=3; format: functional, organism-based; conditions: tested as the 18F-labelled form; method in brief: as §1
[24] = organism: Rattus norvegicus; assay: Regional uptake of [18F]-AFA in blood of rat pretreated with compound GBR-12935; n=3; format: functional, organism-based; conditions: tested as the 18F-labelled form; method in brief: as §1
[25] = organism: Rattus norvegicus; assay: Regional uptake of [18F]AFA in cerebellum of rat pretreated with compound 7e; n=3; format: functional, organism-based; conditions: tested as the 18F-labelled form
[26] = target: Sodium-dependent serotonin transporter (Rattus norvegicus) (UniProt P31652); assay: Specific binding of [18F]AFA in rat frontal cortex after citalopram treatment; n=3; format: functional, tissue-based; conditions: tested as the 18F-labelled form; method in brief: as §2
[27] = organism: Rattus norvegicus; assay: Regional uptake of [18F]AFA in blood of rat pretreated with compound 7e; n=3; format: functional, organism-based; conditions: tested as the 18F-labelled form
[28] = organism: Rattus norvegicus; assay: Regional uptake of [18F]AFA in hippocampus of rat pretreated with compound GBR-12935; n=3; format: functional, organism-based; conditions: tested as the 18F-labelled form; method in brief: as §1
[29] = organism: Rattus norvegicus; assay: Regional uptake of [18F]AFA in hippocampus of rat pretreated with compound citalopram; n=3; format: functional, organism-based; conditions: tested as the 18F-labelled form; method in brief: as §1
[30] = organism: Rattus norvegicus; assay: Regional uptake of [18F]AFA in striatum of rat pretreated with compound nisoxetine; n=3; format: functional, organism-based; conditions: tested as the 18F-labelled form; method in brief: as §1
[31] = organism: Rattus norvegicus; assay: Regional uptake of [18F]AFA in frontal cortex of rat pretreated with compound citalopram; n=3; format: functional, organism-based; conditions: tested as the 18F-labelled form; method in brief: as §1
[32] = organism: Rattus norvegicus; assay: Regional uptake of [18F]AFA in cerebellum of rat pretreated with compound citalopram; n=3; format: functional, organism-based; conditions: tested as the 18F-labelled form; method in brief: as §1
[33] = target: Sodium-dependent serotonin transporter (Rattus norvegicus) (UniProt P31652); assay: Specific binding of [18F]AFA in rat hippocampus after citalopram treatment; n=3; format: functional, tissue-based; conditions: tested as the 18F-labelled form; method in brief: as §2
[34] = organism: Rattus norvegicus; assay: Regional uptake of [18F]AFA in thalamus of rat pretreated with compound GBR-12935; n=3; format: functional, organism-based; conditions: tested as the 18F-labelled form; method in brief: as §1
[35] = target: Sodium-dependent serotonin transporter (Rattus norvegicus) (UniProt P31652); assay: Specific binding of [18F]AFA in rat frontal cortex after GBR-12935 treatment; n=3; format: functional, tissue-based; conditions: tested as the 18F-labelled form; method in brief: as §2
[36] = organism: Rattus norvegicus; assay: Regional uptake of [18F]-AFA in hypothalamus of rat pretreated with compound nisoxetine; n=3; format: functional, organism-based; conditions: tested as the 18F-labelled form; method in brief: as §1
[37] = organism: Rattus norvegicus; assay: Regional uptake of [18F]-AFA in striatum of rat pretreated with compound 7e; n=3; format: functional, organism-based; conditions: tested as the 18F-labelled form
[38] = organism: Rattus norvegicus; assay: Regional uptake of [18F]AFA in hypothalamus of rat pretreated with compound citalopram; n=3; format: functional, organism-based; conditions: tested as the 18F-labelled form; method in brief: as §1
[39] = target: Sodium-dependent serotonin transporter (Rattus norvegicus) (UniProt P31652); assay: Specific binding of [18F]-AFA in rat striatum after nisoxetine treatment; n=3; format: functional, tissue-based; conditions: tested as the 18F-labelled form; method in brief: as §2
[40] = organism: Rattus norvegicus; assay: Regional uptake of [18F]AFA in frontal cortex of rat pretreated with compound 7e; n=3; format: functional, organism-based; conditions: tested as the 18F-labelled form
[41] = target: Sodium-dependent serotonin transporter (Rattus norvegicus) (UniProt P31652); assay: Specific binding of [18F]AFA in rat thalamus after citalopram treatment; n=3; format: functional, tissue-based; conditions: tested as the 18F-labelled form; method in brief: as §2
[42] = target: Sodium-dependent serotonin transporter (Rattus norvegicus) (UniProt P31652); assay: Specific binding of [18F]AFA in rat hypothalamus after GBR-12935 treatment; n=3; format: functional, tissue-based; conditions: tested as the 18F-labelled form; method in brief: as §2
[43] = organism: Rattus norvegicus; assay: Regional uptake of [18F]AFA in frontal cortex of rat pretreated with compound GBR-12935; n=3; format: functional, organism-based; conditions: tested as the 18F-labelled form; method in brief: as §1
[44] = organism: Rattus norvegicus; assay: Regional uptake of [18F]AFA in thalamus of rat pretreated with compound citalopram; n=3; format: functional, organism-based; conditions: tested as the 18F-labelled form; method in brief: as §1
[45] = target: Sodium-dependent serotonin transporter (Rattus norvegicus) (UniProt P31652); assay: Specific binding in rat hypothalamus at 90 min postinjection in vivo; format: functional, organism-based; conditions: tested as the 18F-labelled form; method in brief: as §3
[46] = target: Sodium-dependent serotonin transporter (Rattus norvegicus) (UniProt P31652); assay: Specific binding of [18F]AFA in rat hippocampus after GBR-12935 treatment; n=3; format: functional, tissue-based; conditions: tested as the 18F-labelled form; method in brief: as §2
[47] = target: Sodium-dependent serotonin transporter (Rattus norvegicus) (UniProt P31652); assay: Specific binding of [18F]AFA in rat striatum after GBR-12935 treatment; n=3; format: functional, tissue-based; conditions: tested as the 18F-labelled form; method in brief: as §2
[48] = organism: Rattus norvegicus; assay: Regional uptake of [18F]AFA in hippocampus of rat pretreated with compound nisoxetine; n=3; format: functional, organism-based; conditions: tested as the 18F-labelled form; method in brief: as §1
[49] = organism: Rattus norvegicus; assay: Regional uptake of [18F]AFA in cerebellum of rat pretreated with compound nisoxetine; n=3; format: functional, organism-based; conditions: tested as the 18F-labelled form; method in brief: as §1

CN(C)Cc1ccccc1Sc1ccc(CCF)cc1N
Uptake [1]: 0.06 %ID/g | Specific binding [2]: 4 %ID/g | Uptake [3]: 0.32 %ID/g | Specific binding [4]: 3.38 %ID/g | Uptake [5]: 0.29 %ID/g | Uptake [6]: 0.19 %ID/g | Specific binding [7]: 3.35 %ID/g | Uptake [8]: 0.15 %ID/g | Uptake [9]: 0.08 %ID/g | Specific binding [10]: 1 %ID/g | Specific binding [11]: 0.96 %ID/g | Specific binding [12]: 1.63 %ID/g | Specific binding [13]: 2.22 %ID/g | Uptake [14]: 0.11 %ID/g | Uptake [15]: 0.09 %ID/g | Uptake [16]: 0.14 %ID/g | Specific binding (dimensionless ratio) [17]: 4.5 | Uptake [18]: 0.06 %ID/g | Specific binding [19]: 0.5 %ID/g | Specific binding [20]: 3.56 %ID/g | Specific binding [21]: 1.82 %ID/g | pKi [22]: 8.74 | Uptake [23]: 0.2 %ID/g | Uptake [24]: 0.06 %ID/g | Uptake [25]: 0.07 %ID/g | Specific binding [26]: 0.31 %ID/g | Uptake [27]: 0.06 %ID/g | Uptake [28]: 0.18 %ID/g | Uptake [29]: 0.09 %ID/g | Uptake [30]: 0.21 %ID/g | Uptake [31]: 0.08 %ID/g | Uptake [32]: 0.06 %ID/g | Specific binding [33]: 0.54 %ID/g | Uptake [34]: 0.25 %ID/g | Specific binding [35]: 1.98 %ID/g | Uptake [36]: 0.33 %ID/g | Uptake [37]: 0.11 %ID/g | Uptake [38]: 0.12 %ID/g | Specific binding [39]: 2.1 %ID/g | Uptake [40]: 0.1 %ID/g | Specific binding [41]: 0.89 %ID/g | Specific binding [42]: 3.85 %ID/g | Uptake [43]: 0.17 %ID/g | Uptake [44]: 0.11 %ID/g | Specific binding (dimensionless ratio) [45]: 4.36 | Specific binding [46]: 2.18 %ID/g | Specific binding [47]: 2.62 %ID/g | Uptake [48]: 0.17 %ID/g | Uptake [49]: 0.07 %ID/g
